Measured values published in publication PMC4548982 (Chembiochem : a European journal of chemical biology, 2015).
In brackets after ≈: the same amount, converted by molar mass. Entries after “also recorded” stand apart in the source; their conditions may differ.

Tests used:
E. coli Δ7 prrn WT = test: Growth inhibition of E. coli Δ7 prrn WT; assay type: cell-based; details: for antibacterial activity in words: E. coli Δ7 prrn WT compared with A1408G and G1491U strains
ribosome = details: cited from earlier work
AAC(6′)-Ib′ = test: Relative initial rate of AME reaction, AAC; assay type: biochemical
[1] = tested on: mutant A1408G E. coli ribosomes; test: EF-G-dependent translocation inhibition; assay type: biochemical; details: read-out: Translocation inhibition IC50, A1408G
How it was run: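 Ribosomes purified from the corresponding Δ7 prrn E. coli strain carrying A1408G. The extent of EF-G-dependent translocation was measured by toeprinting across various concentrations of the test aminoglycoside. IC50 was obtained by fitting the data to the Hill equation.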

[2] = tested on: control (WT) E. coli ribosomes; test: EF-G-dependent translocation inhibition; assay type: biochemical; details: in vitro, WT (and A1408G) ribosomes
E. coli TolC (O) = test: Antibacterial MIC, E. coli TolC; assay type: cell-based; details: Escherichia coli
E. coli Δ7 prrn G1491U = test: Growth inhibition of E. coli Δ7 prrn G1491U; assay type: cell-based; details: Escherichia coli
E. coli Δ7 prrn A1408G = test: Growth inhibition of E. coli Δ7 prrn A1408G; assay type: cell-based; details: Escherichia coli

Row | SMILES | antibacterial activity in words (E. coli Δ7 prrn WT) | IC50 [1] [µM] | inhibition of translocation in words [2] | further results
1 | CCCCCCCCCCCCCCCCSCC1OC(OC2C(N)CC(N)C(OC3OC(CN)C(O)CC3N)C2O)C(O)C(N)C1O (stereo not shown) [3g] | indistinguishably strong antibacterial activity |  |  | 
2 | CCCCCCSCC1OC(OC2C(N)CC(N)C(OC3OC(CN)C(O)CC3N)C2O)C(O)C(N)C1O (stereo not shown) [3b] | virtually inactive; also recorded: antibacterial activity is completely lost |  |  | 
3 | CC(C)(C)c1ccc(SCC2OC(OC3C(N)CC(N)C(OC4OC(CN)C(O)CC4N)C3O)C(O)C(N)C2O)cc1 (stereo not shown) [3s] | virtually inactive |  |  | 
4 | CCCCCCCCCCCCCCSC[C@H]1O[C@H](O[C@@H]2[C@@H](O)[C@H](O[C@H]3O[C@H](CN)[C@@H](O)C[C@H]3N)[C@@H](N)C[C@H]2N)[C@H](O)[C@@H](N)[C@@H]1O [3f] | indistinguishably strong antibacterial activity |  |  | inhibition of in vitro translation in words (ribosome): fails to inhibit in vitro translation; relative initial rate, normalized to TOB (AAC(6′)-Ib′): > 200%
5 | NC[C@H]1O[C@H](O[C@H]2[C@H](O)[C@@H](O[C@H]3O[C@H](CSc4ccccc4F)[C@@H](O)[C@H](N)[C@H]3O)[C@H](N)C[C@@H]2N)[C@H](N)C[C@@H]1O [3x] |  | 310 | notably poorer inhibitors of translocation | 
6 | NC[C@H]1O[C@H](O[C@H]2[C@H](O)[C@@H](O[C@H]3O[C@H](CO)[C@@H](O)[C@H](N)[C@H]3O)[C@H](N)C[C@@H]2N)[C@H](N)C[C@@H]1O [TOB, tobramycin] |  | 700 |  | MIC (E. coli TolC (O)): > 150 µg/mL; MIC (E. coli Δ7 prrn G1491U): > 150 µg/mL; MIC (E. coli Δ7 prrn WT; Escherichia coli): 18.8 µg/mL (≈ 40.2 µM); MIC (E. coli Δ7 prrn A1408G): > 150 µg/mL
7 | COc1ccccc1SC[C@H]1O[C@H](O[C@@H]2[C@@H](O)[C@H](O[C@H]3O[C@H](CN)[C@@H](O)C[C@H]3N)[C@@H](N)C[C@H]2N)[C@H](O)[C@@H](N)[C@@H]1O [3u] |  | 620 | notably poorer inhibitors of translocation | 
8 | NCC1OC(OC2C(N)CC(N)C(OC3OC(CSc4cccc(F)c4)C(O)C(N)C3O)C2O)C(N)CC1O (stereo not shown) [3y] |  | 210 |  | 
9 | CCCCCCCCCCCCCCCCCCSC[C@H]1O[C@H](O[C@@H]2[C@@H](O)[C@H](O[C@H]3O[C@H](CN)[C@@H](O)C[C@H]3N)[C@@H](N)C[C@H]2N)[C@H](O)[C@@H](N)[C@@H]1O [3h] |  |  | failed to inhibit translocation | 
10 | CCCCSCC1OC(OC2C(N)CC(N)C(OC3OC(CN)C(O)CC3N)C2O)C(O)C(N)C1O (stereo not shown) [3a] | biological activity indistinguishable from TOB |  |  | 
11 | CCCCCCCCCCCCSC[C@H]1O[C@H](O[C@@H]2[C@@H](O)[C@H](O[C@H]3O[C@H](CN)[C@@H](O)C[C@H]3N)[C@@H](N)C[C@H]2N)[C@H](O)[C@@H](N)[C@@H]1O [3e] | lower activity with little-to-no h44-dependence |  | fails to inhibit translocation | 
12 | CCCCCCCCCCSC[C@H]1O[C@H](O[C@@H]2[C@@H](O)[C@H](O[C@H]3O[C@H](CN)[C@@H](O)C[C@H]3N)[C@@H](N)C[C@H]2N)[C@H](O)[C@@H](N)[C@@H]1O [3d] | lower activity with little-to-no h44-dependence |  | failed to inhibit translocation | 
